# Data published in ChEMBL document CHEMBL1124126, “Terminal bifunctional retinoids. Synthesis and evaluations related to cancer chemopreventive activity” (1988).
# What was measured:
# F9 = experiment: Ability to induce differentiation of mouse F9 embryonal carcinoma cells.; format: functional; details: read-out: ED50 (the source's name)
# Method in brief: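 Mouse F9 embryonal carcinoma cells grown at 1 × 10^5 cells/mL for 4 days with or without retinoid at 10^-7 to 10^-11 M. Harvest fluid mixed with 0.13 μM plasminogen, 0.3 mM H-D-Val-Leu-Lys-p-NA, 0.1% Tween 80 and fibrinogen fragments in Tris·HCl pH 7.5. Incubated 4 h at 25 °C, p-nitroaniline read at 405 nm. Triplicate mean absorbances plotted semilog against molarity; ED50 taken at midpoint between maximal and minimal absorbance.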
# Gallus gallus = species: Gallus gallus; experiment: Relative percent binding to cellular retinoic acid binding protein (CRABP) in chick embryo skin.
# Method in brief: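 Competition of unlabeled retinoid with [3H]retinoic acid for binding to CRABP from chick embryo skin. Inhibition caused by a 100-fold molar excess of unlabeled retinoic acid defined as 100%.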
Compound,RA (Gallus gallus) [%],EC50 (F9) [nM]
CC(/C=C/C=C(C)/C=C/C1=C(C)CCCC1(C)C)=C(C(=O)O)C(=O)O,65,0.5
CCOC(=O)/C(C(=O)O)=C(C)/C=C/C=C(C)/C=C/C1=C(C)CCCC1(C)C,90,1
CCNC(=O)/C(C(=O)O)=C(C)/C=C/C=C(C)/C=C/C1=C(C)CCCC1(C)C,55,0.5
CC1=C(/C=C/C(C)=C/C=C/C(C)=C\C(=O)O)C(C)(C)CCC1 [ISOTRETINOIN],100,0.3
CC1=C(/C=C/C(C)=C/C=C/C(C)=C/C(=O)O)C(C)(C)CCC1 [TRETINOIN],100,0.1

# Now from value to compound, other results behind:
RA (Gallus gallus) [%],Compound,EC50 (F9) [nM]
0,CCOC(=O)C(C(=O)OCC)=C(C)/C=C/C=C(C)/C=C/C1=C(C)CCCC1(C)C,4.5
0,CCNC(=O)\C(C(=O)OCC)=C(C)/C=C/C=C(C)/C=C/C1=C(C)CCCC1(C)C,6
0,CCNC(=O)/C(C(=O)OCC)=C(C)/C=C/C=C(C)/C=C/C1=C(C)CCCC1(C)C,6
55,CCNC(=O)\C(C(=O)O)=C(C)/C=C/C=C(C)/C=C/C1=C(C)CCCC1(C)C,0.6
